Experimental data as given in paper PMC8500941 (Molecular cell, 2021).
“Also recorded” adds a separate entry of the source.

Legend:
DnaK [1] = conditions: for kcat (ATP hydrolysis): single-turnover, constitutively stimulated state (k′ = kcat); for rate of ATP hydrolysis, basal: buffer A pH 7.5, single-turnover; for ATP hydrolysis (in words): intrinsic / low peptide concentration, compared with WT
DnaK [2] = conditions: from d with KD^0S 1.73 μM; 20°C
W102 of DnaK = test: Tryptophan fluorescence assay; type: biochemical, Escherichia coli; conditions: for wavelength of maximal W102 fluorescence: 1 μM DnaK, buffer A pH 7.5, ~25°C, excitation 290 nm; for W102 fluorescence of D148 mutants (in words): ATP and ADP, compared with wild-type levels
Method in brief: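 Protein: full-length DnaK with C-terminal His6, expressed in BB205 and purified by HisTrap then HiTrap Q. Protein (1 μM final) preincubated 2 min with 2 mM ATP or ADP in buffer A (25 mM Hepes-KOH pH 7.5, 100 mM KCl, 10 mM Mg(OAc)2). Emission 300–400 nm recorded at ~25°C. Spectra normalised to ADP peak = 1.0. ATP-versus-ADP peak-wavelength shift compared.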

[3] = tested on: yeast Ssa1 and E. coli DnaK; conditions: heat shock; ref Liu & Hendrickson, 2007; cited from earlier work
[4] = tested on: dnaK deletion strain BB205 E. coli cells; test: Cell viability tests; type: cell-based, Escherichia coli; conditions: growth on LB agar at elevated temperature (37°C to 40°C), 20 μM IPTG
Method in brief: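 DnaK-dependence test: pBB46 plasmids (ampR) carrying mutant dnaK transformed into BB205 (camR kanR). Fresh overnight culture from each fresh transformation, serially diluted, spotted on LB with 50 μg/ml ampicillin, 25 μg/ml kanamycin, 25 μg/ml chloramphenicol, 20 μM IPTG. Grown overnight at 37°C to 40°C, with control plates at 30°C. Viability scored from growth.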

DnaK [5] = conditions: from biochemical assays of this paper

Substance: WT∷NR: DnaK (residues 1–609) fused through a flexible linker to the NRLLLTG heptapeptide
- kcat (ATP hydrolysis) (DnaK [1]; 20°C): 0.00455 ± 0.00013 s⁻¹
- KeqS = [R] / [S] (DnaK [2]): 0

Substance: WT DnaK: full-length wild-type E. coli Hsp70 DnaK
- wavelength of maximal W102 fluorescence (W102 of DnaK; 2 mM ADP): 342 nm
- wavelength of maximal W102 fluorescence (W102 of DnaK; 2 mM ATP): 335 nm
- W102 fluorescence change (in words) (W102 of DnaK; ATP as compared with ADP): quenched and blue shifted
- rate of ATP hydrolysis, basal (DnaK [1]; basal, 20°C): 0.012 min⁻¹

Substance: N170D
- rate of ATP hydrolysis, basal (DnaK [1]; basal, 20°C): 0.37 min⁻¹
- enhancement of basal ATP hydrolysis over WT (DnaK [1]; basal, 20°C, versus WT): 31 fold
- phenotype of mutants (in words) [3]: profoundly defective

Substance: D148V
- W102 fluorescence of D148 mutants (in words) (W102 of DnaK): quenched and blue-shifted to beyond wild-type levels

Substance: D148I
- W102 fluorescence of D148 mutants (in words) (W102 of DnaK): quenched and blue-shifted to beyond wild-type levels
- chaperone activity / cell viability (in words) [4]: destroy chaperone activity
- allosteric state phenotype (in words) (DnaK [5]): exclusive stabilization of the restraining R-state alternative

Substance: I160D
- ATP hydrolysis (in words) (DnaK [1]): constitutively high ATPase activities
- phenotype of mutants (in words) [3]: profoundly defective

Substance: I483D
- chaperone activity / cell viability (in words) [4]: negligible chaperone activity; also recorded: destroy chaperone activity
- kcat (ATP hydrolysis) (DnaK [1]; 20°C): 0.00452 ± 0.000183 s⁻¹
- ATP hydrolysis (in words) (DnaK [1]): constitutively high ATPase activities
- KeqS = [R] / [S] (DnaK [2]): 0
- phenotype of mutants (in words) [3]: profoundly defective

Substance: V389D
- phenotype of mutants (in words) [3]: profoundly defective
